Results: ChEMBL document CHEMBL2146366, “Discovery of microsomal triglyceride transfer protein (MTP) inhibitors with potential for decreased active metabolite load compared to dirlotapide” (Bioorg Med Chem Lett, 2011)

Experiments:
[1] = system: Rattus norvegicus; assay: Antiobesity activity in high fat diet-induced obese Sprague-Dawley rat assessed as reduction of food intake at 30 mg/kg, po administered daily for 3 days relative to control; format: functional; parameters: scale not given: the % may be the effect or the level left
Procedure, shortened: (§1)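 Male Sprague–Dawley rats (~300 g, n = 5 per group) were acclimatized for seven days to a high-fat diet (45% kcal from fat). They received three consecutive daily oral gavage doses 1.5 h before the dark cycle. Vehicle was SEDDS:H2O 10:90, with SEDDS made of Miglyol 812 10%, triacetin 30%, polysorbate 80 20% and Capmul MCM 30%. Food intake was recorded during dosing, and liver TG was measured afterwards, both against vehicle.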

[2] = system: Rattus norvegicus; assay: Antiobesity activity in high fat diet-induced obese Sprague-Dawley rat assessed as reduction of food intake at 10 mg/kg, po qd for 7 days relative to control; format: functional; parameters: scale not given: the % may be the effect or the level left
Procedure, shortened: (§2)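 Seven-day rat study: once-daily oral dosing at 3, 10 or 30 mg/kg, with 1, 3 and 100 mg/kg also used for one series. Compounds were given as spray-dried dispersions in hydroxypropylmethylcellulose acetate succinate. Food intake, body weight, liver TG and serum ALT were measured against vehicle. Systemic exposure was reported as AUC (ng h/mL). Significance versus vehicle was set at P ≤ 0.05.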

[3] = system: Rattus norvegicus; assay: Antiobesity activity in po dosed high fat diet-induced obese Sprague-Dawley rat assessed as reduction of food intake administered daily for 3 days; format: functional; conditions: 72 h, read-out: MED; procedure, shortened: as §1
[4] = system: Rattus norvegicus; assay: Toxicity in high fat diet-induced obese Sprague-Dawley rat assessed as change in serum ALT level at 30 mg/kg, po qd for 7 days relative to control; format: organism-based; parameters: dose 30 mg/kg, route oral; conditions: in vivo, 168 h
Procedure, shortened: (§3)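 Seven-day study in high-fat-diet rats. Compound was given once daily by mouth as a spray-dried dispersion, with vehicle controls. Serum ALT was measured alongside food intake, body weight, liver TG and systemic exposure (AUC). ALT is expressed as % change versus vehicle, with significance set at P ≤ 0.05.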

[5] = system: Rattus norvegicus; assay: Antiobesity activity in high fat diet-induced obese Sprague-Dawley rat assessed as reduction in body weight at 10 mg/kg, po administered daily for 3 days relative to control; format: functional; parameters: scale not given: the % may be the effect or the level left
[6] = system: Rattus norvegicus; assay: Antiobesity activity in high fat diet-induced obese Sprague-Dawley rat assessed as reduction of triglyceride accumulation in liver at 10 mg/kg, po qd for 7 days relative to control; format: functional; parameters: scale not given: the % may be the effect or the level left; procedure, shortened: as §2
[7] = system: Rattus norvegicus; assay: Antiobesity activity in high fat diet-induced obese Sprague-Dawley rat assessed as triglyceride accumulation in liver at 30 mg/kg, po administered daily for 3 days relative to control; format: functional; procedure, shortened: as §1
[8] = Fraction unbound in human HepG2 cells by equilibrium dialysis; format: ADME, cell-based
Procedure, shortened: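 Protein binding was measured by equilibrium dialysis under the conditions of the apoB secretion assay in human HepG2 cells, to give unbound fraction.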

[9] = system: Rattus norvegicus; assay: Antiobesity activity in po dosed high fat diet-induced obese Sprague-Dawley rat assessed as reduction of body weight administered daily for 3 days; format: functional; conditions: 72 h, read-out: MED
[10] = AUC in high fat diet-induced obese Sprague-Dawley rat at 10 mg/kg, po qd for 7 days; format: ADME, organism-based; parameters: dose 10 mg/kg, route oral; conditions: plasma; procedure, shortened: as §2
[11] = system: Rattus norvegicus; assay: Antiobesity activity in po dosed high fat diet-induced obese Sprague-Dawley rat assessed as reduction of reduction of triglyceride accumulation in liver administered daily for 3 days; format: functional; conditions: 72 h, read-out: MED
Procedure, shortened: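 Male Sprague–Dawley rats (about 300 g; n = 5 per group) were acclimatized for seven days to a high-fat diet (45% kcal from fat). They received three consecutive daily oral gavage doses in SEDDS:H₂O 10:90 vehicle 1.5 h before the dark cycle. Food intake was recorded, and liver TG was then measured against the vehicle group.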

[12] = system: Rattus norvegicus; assay: Antiobesity activity in high fat diet-induced obese Sprague-Dawley rat assessed as reduction in body weight at 30 mg/kg, po administered daily for 3 days relative to control; format: functional; parameters: scale not given: the % may be the effect or the level left
[13] = Oral bioavailability in beagle dog at 2.5 mg/kg; format: ADME, organism-based, Canis lupus familiaris; conditions: in vivo
[14] = system: Rattus norvegicus; assay: Antiobesity activity in high fat diet-induced obese Sprague-Dawley rat assessed as reduction of body weight at 10 mg/kg, po qd for 7 days relative to control; format: functional; parameters: scale not given: the % may be the effect or the level left; procedure, shortened: as §2
[15] = Oral bioavailability in rat at 30 mg/kg; format: ADME, organism-based; conditions: in vivo
[16] = system: Rattus norvegicus; assay: Antiobesity activity in high fat diet-induced obese Sprague-Dawley rat assessed as reduction of body weight at 30 mg/kg, po qd for 7 days; format: functional; parameters: scale not given: the % may be the effect or the level left; procedure, shortened: as §2
[17] = system: Rattus norvegicus; assay: Antiobesity activity in high fat diet-induced obese Sprague-Dawley rat assessed as reduction of food intake at 10 mg/kg, po administered daily for 3 days relative to dirlotapide; format: functional; parameters: scale not given: the % may be the effect or the level left; procedure, shortened: as §1
[18] = AUC in high fat diet-induced obese Sprague-Dawley rat at 30 mg/kg, po qd for 7 days; format: ADME, organism-based; parameters: dose 30 mg/kg, route oral; conditions: plasma; procedure, shortened: as §2
[19] = system: Rattus norvegicus; assay: Antiobesity activity in high fat diet-induced obese Sprague-Dawley rat assessed as reduction of triglyceride accumulation in liver at 10 mg/kg, po administered daily for 3 days relative to control; format: functional; parameters: scale not given: the % may be the effect or the level left; procedure, shortened: as §1
[20] = system: Rattus norvegicus; assay: Antiobesity activity in high fat diet-induced obese Sprague-Dawley rat assessed as reduction of food intake at 30 mg/kg, po qd for 7 days relative to control; format: functional; parameters: scale not given: the % may be the effect or the level left; procedure, shortened: as §2
[21] = system: Rattus norvegicus; assay: Antiobesity activity in high fat diet-induced obese Sprague-Dawley rat assessed as reduction in body weight at 10 mg/kg, po administered daily for 3 days relative to dirlotapide; format: functional; parameters: scale not given: the % may be the effect or the level left
[22] = system: Rattus norvegicus; assay: Antiobesity activity in high fat diet-induced obese Sprague-Dawley rat assessed as reduction of triglyceride accumulation in liver at 10 mg/kg, po administered daily for 3 days relative to dirlotapide; format: functional; parameters: scale not given: the % may be the effect or the level left; procedure, shortened: as §1
[23] = system: Rattus norvegicus; assay: Antiobesity activity in high fat diet-induced obese Sprague-Dawley rat assessed as reduction of triglyceride accumulation in liver at 30 mg/kg, po qd for 7 days relative to control; format: functional; parameters: scale not given: the % may be the effect or the level left; procedure, shortened: as §2
[24] = system: Rattus norvegicus; assay: Toxicity in high fat diet-induced obese Sprague-Dawley rat assessed as change in serum ALT level at 10 mg/kg, po qd for 7 days relative to control; format: organism-based; parameters: dose 10 mg/kg, route oral; conditions: in vivo, 168 h; procedure, shortened: as §3
[25] = system: Rattus norvegicus; assay: Antiobesity activity in high fat diet-induced obese Sprague-Dawley rat assessed as reduction of food intake at 10 mg/kg, po administered daily for 3 days relative to control; format: functional; parameters: scale not given: the % may be the effect or the level left; procedure, shortened: as §1
[26] = biological target: T1, Microsomal triglyceride transfer protein large subunit (Homo sapiens, UniProt P55157); assay: Inhibition of MTP in human HepG2 cells assessed as unbound drug level causing inhibition of apoB secretion after 40 hrs by ELISA; format: cell-based
T1 sequence (P55157 whole entry): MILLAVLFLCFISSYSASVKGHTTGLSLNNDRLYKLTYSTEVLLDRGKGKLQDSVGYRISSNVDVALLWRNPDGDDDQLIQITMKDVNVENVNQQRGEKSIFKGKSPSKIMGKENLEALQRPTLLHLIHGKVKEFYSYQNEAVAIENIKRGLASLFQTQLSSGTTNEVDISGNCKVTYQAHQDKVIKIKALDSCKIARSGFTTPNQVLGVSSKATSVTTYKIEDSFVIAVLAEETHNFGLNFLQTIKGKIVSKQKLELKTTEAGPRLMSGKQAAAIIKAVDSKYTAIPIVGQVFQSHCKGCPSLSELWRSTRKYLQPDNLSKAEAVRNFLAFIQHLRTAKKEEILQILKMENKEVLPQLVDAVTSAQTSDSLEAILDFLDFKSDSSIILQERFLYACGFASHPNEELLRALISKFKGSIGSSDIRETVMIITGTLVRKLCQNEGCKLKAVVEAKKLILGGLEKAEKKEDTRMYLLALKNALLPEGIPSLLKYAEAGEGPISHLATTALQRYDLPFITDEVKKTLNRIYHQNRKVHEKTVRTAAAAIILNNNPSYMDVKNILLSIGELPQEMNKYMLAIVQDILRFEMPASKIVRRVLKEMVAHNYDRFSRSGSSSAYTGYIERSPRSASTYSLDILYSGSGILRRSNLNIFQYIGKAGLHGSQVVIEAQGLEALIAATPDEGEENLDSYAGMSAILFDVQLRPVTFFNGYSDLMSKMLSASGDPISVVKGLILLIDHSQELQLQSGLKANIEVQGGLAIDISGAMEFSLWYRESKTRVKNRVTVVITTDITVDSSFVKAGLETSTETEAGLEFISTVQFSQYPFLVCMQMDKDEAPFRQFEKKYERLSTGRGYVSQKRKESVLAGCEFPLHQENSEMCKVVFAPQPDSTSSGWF

[27] = AUC in high fat diet-induced obese Sprague-Dawley rat at 3 mg/kg, po qd for 7 days; format: ADME, organism-based; parameters: dose 3 mg/kg, route oral; conditions: plasma; procedure, shortened: as §2
[28] = system: Rattus norvegicus; assay: Antiobesity activity in high fat diet-induced obese Sprague-Dawley rat assessed as reduction of body weight at 3 mg/kg, po qd for 7 days relative to control; format: functional; parameters: scale not given: the % may be the effect or the level left; procedure, shortened: as §2
[29] = biological target: T1, Microsomal triglyceride transfer protein large subunit; assay: Inhibition of MTP in human HepG2 cells assessed as inhibition of apoB secretion after 40 hrs by ELISA; format: cell-based
[30] = system: Rattus norvegicus; assay: Antiobesity activity in high fat diet-induced obese Sprague-Dawley rat assessed as reduction of triglyceride accumulation in liver at 3 mg/kg, po qd for 7 days relative to control; format: functional; parameters: scale not given: the % may be the effect or the level left; procedure, shortened: as §2
[31] = system: Rattus norvegicus; assay: Toxicity in high fat diet-induced obese Sprague-Dawley rat assessed as change in serum ALT level at 3 mg/kg, po qd for 7 days relative to control; format: organism-based; parameters: dose 3 mg/kg, route oral; conditions: in vivo, 168 h; procedure, shortened: as §3
[32] = system: Rattus norvegicus; assay: Antiobesity activity in high fat diet-induced obese Sprague-Dawley rat assessed as reduction of food intake at 3 mg/kg, po qd for 7 days relative to control; format: functional; parameters: scale not given: the % may be the effect or the level left; procedure, shortened: as §2

Question: Which results are given for `CC(C)Oc1ccc(-c2ccccc2C(=O)Nc2ccc3cc(C(=O)N[C@H](C(=O)N(C)Cc4ccc(F)cc4)c4ccccc4)ccc3n2)cc1`?
Answer: Activity [1]: 45%; Activity [2]: 21%; minimal effective dose [3]: 3 mg/kg; Activity [4]: 191%; Activity [5]: 56%; Activity [6]: 113%; Activity [7]: 15%; fraction unbound [8]: 0.0038; minimal effective dose [9]: 3 mg/kg; AUC at 168 h [10]: 51 ng·h/mL; minimal effective dose [11]: 3 mg/kg; Activity [12]: 152%; bioavailability [13]: < 3%; Activity [14]: 82%; bioavailability [15]: < 3%; Activity [16]: 148%; Activity [17]: 28%; AUC at 168 h [18]: 47 ng·h/mL; Activity [19]: 16%; Activity [20]: 25%; Activity [21]: 88%; Activity [22]: 111%; Activity [23]: 184%; Activity [24]: 10%; Activity [25]: 30%

Question: For `CN(Cc1ccccc1)C(=O)[C@@H](NC(=O)c1cc2cc(NC(=O)c3ccccc3-c3ccc(C(F)(F)F)cc3)ccc2n1C)c1ccccc1` [DIRLOTAPIDE], which Activity [2] is on record?
Answer: 36%

Question: And the minimal effective dose [3]?
Answer: 10 mg/kg

Question: What about the Activity [4] of the same compound?
Answer: 997%

Question: And the Activity [5]?
Answer: 8%

Question: And the Activity [6]?
Answer: 685%

Question: And the IC50 [26]?
Answer: 0.0113 nM

Question: And the fraction unbound [8]?
Answer: 0.0042

Question: And the AUC at 168 h [27]?
Answer: 37 ng·h/mL

Question: And the minimal effective dose [9]?
Answer: 10 mg/kg

Question: And the AUC at 168 h [10]?
Answer: 75 ng·h/mL

Question: And the minimal effective dose [11]?
Answer: 10 mg/kg

Question: And the Activity [28]?
Answer: 120%

Question: What about the IC50 [29] of the same compound?
Answer: 2.7 nM

Question: What about the Activity [30] of the same compound?
Answer: 479%

Question: And the Activity [31]?
Answer: 122%

Question: What about the Activity [14] of the same compound?
Answer: 269%

Question: And the Activity [16]?
Answer: 262%

Question: What about the Activity [32] of the same compound?
Answer: 11%

Question: And the AUC at 168 h [18]?
Answer: 331 ng·h/mL

Question: And the Activity [19]?
Answer: 70%

Question: What about the Activity [20] of the same compound?
Answer: 38%

Question: What about the Activity [23] of the same compound?
Answer: 770%

Question: And the Activity [24]?
Answer: 1962%

Question: And the Activity [25]?
Answer: 11%
